Test: Inhibition of GST-tagged mouse Mcl-1 (152 to 309 residues)/FITC-labelled Bim (unknown origin) protein protein interaction at 100 uM by fluorescence polarization method relative to control
Procedure, shortened: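 Single-point fluorescence polarization competition at 100 μM. GST-tagged mouse Mcl-1(152–309) (20 nM stock in PBS, 0.005% Tween 20) was mixed with the compound in PBS containing 25% DMSO and 0.005% Tween 20. FITC-Bim-BH3 (10 nM stock in PBS, 5% DMSO) was then added and shaken 3 min at room temperature. Polarization (mP) was read at ex 480/em 535 nm, and percent inhibition is relative to control.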

Compound	inhibition [%]
[N-]=[N+]=NS(=O)(=O)c1ccc(CN2Cc3c(Cl)cccc3C(Sc3ccccc3)C2)cc1 (configuration not stated)	25
CC1(C)CCN(c2ccc(C(=O)S)cc2)CC1	< 5
OC(=S)c1ccccc1	< 5
[N-]=[N+]=NS(=O)(=O)c1ccc2ccc(S(=O)(=O)NCCSc3ccccc3)cc2c1	14
COc1cc2c(cc1OC)C(O)N(CC(=O)O)CC2 (configuration not stated)	< 5

Continued, values first:

inhibition [%]	Compound
< 5	O=C(S)c1ccco1
< 5	Cc1nc(-c2ccccc2)sc1C(=O)S
< 5	O=C(S)c1ccc(OC(F)(F)F)cc1
< 5	O=C(S)c1ccno1
< 5	COc1cc(OC)cc(C(=O)S)c1
< 5	O=C(S)c1cccc([N+](=O)[O-])c1
< 5	O=C(S)c1cccc2ccccc12

Source: ChEMBL document CHEMBL5380845, “Going beyond Binary: Rapid Identification of Protein-Protein Interaction Modulators Using a Multifragment Kinetic Target-Guided Synthesis Approach” (J Med Chem, 2023)
